Laboratory results taken from ChEMBL document CHEMBL1817631, “Synthesis and characterization of tritylthioethanamine derivatives with potent KSP inhibitory activity” (Bioorg Med Chem, 2011).
Activity calls are given as the source filed them. The rule behind the calls is not given here.

Experiments:
HL-60(TB) = assay: Growth inhibition of human HL-60(TB) cells; format: functional
TK-10 = assay: Growth inhibition of human TK10 cells; format: functional
NCI-H226 = assay: Growth inhibition of human NCI-H226 cells; format: functional
[1] = molecular target: Chromosome-associated kinesin KIF4A (Homo sapiens) (UniProt O95239); assay: Inhibition of chromokinesin
CCRF-CEM = assay: Growth inhibition of human CCRF-CEM cells; format: functional
SK-OV-3 = assay: Growth inhibition of human SKOV3 cells; format: functional
OVCAR-4 = assay: Growth inhibition of human OVCAR4 cells; format: functional
OVCAR-8 = assay: Growth inhibition of human OVCAR8 cells; format: functional
U-251 = assay: Growth inhibition of human U251 cells; format: functional
ACHN = assay: Growth inhibition of human ACHN cells; format: functional
M14 = assay: Growth inhibition of human M14 cells; format: functional
COLO 205 = assay: Growth inhibition of human COLO205 cells; format: functional
HeLa [2] = assay: Induction of KSP depletion in human HeLa cells after 4 hrs by immunofluorescence analysis; format: functional, cell-based
Method in brief: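 HeLa cells were treated 4 h across a concentration series of compound in DMSO, then fixed in 100% MeOH at −20 °C. They were probed overnight at 4 °C with mouse anti-KSP and rabbit anti-EB1 to mark microtubules, with Alexa Fluor secondaries and DNA counterstain. KSP (green channel) images were taken at equivalent exposure times.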

HeLa [3] = assay: Effect on interphase microtubule organization in human HeLa cells at 1 uM; format: functional, cell-based
Method in brief: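 HeLa cells were grown in MEM/Earle's BSS with 10% FBS at 37 °C and 5% CO2, then treated 4 h with 1 μM compound or 0.1% DMSO carrier. Cells were fixed in 100% MeOH at −20 °C and blocked in PBS-5% BSA. They were stained overnight at 4 °C with mouse anti-tubulin and for DNA, then imaged by epifluorescence with structured illumination.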

SF-539 = assay: Growth inhibition of human SF539 cells; format: functional
HT-29 = assay: Growth inhibition of human HT-29 cells; format: functional
SK-MEL-28 = assay: Growth inhibition of human SK-MEL-28 cells; format: functional
MOLT-4 = assay: Growth inhibition of human MOLT4 cells; format: functional
[4] = molecular target: T1, Kinesin-like protein Klp61F (Drosophila melanogaster) (UniProt P46863); assay: Inhibition of Drosophila melanogaster Klp61F in S2 cells at 100 uM up to 7 hrs by immunofluorescence analysis; format: cell-based
T1 sequence (whole entry): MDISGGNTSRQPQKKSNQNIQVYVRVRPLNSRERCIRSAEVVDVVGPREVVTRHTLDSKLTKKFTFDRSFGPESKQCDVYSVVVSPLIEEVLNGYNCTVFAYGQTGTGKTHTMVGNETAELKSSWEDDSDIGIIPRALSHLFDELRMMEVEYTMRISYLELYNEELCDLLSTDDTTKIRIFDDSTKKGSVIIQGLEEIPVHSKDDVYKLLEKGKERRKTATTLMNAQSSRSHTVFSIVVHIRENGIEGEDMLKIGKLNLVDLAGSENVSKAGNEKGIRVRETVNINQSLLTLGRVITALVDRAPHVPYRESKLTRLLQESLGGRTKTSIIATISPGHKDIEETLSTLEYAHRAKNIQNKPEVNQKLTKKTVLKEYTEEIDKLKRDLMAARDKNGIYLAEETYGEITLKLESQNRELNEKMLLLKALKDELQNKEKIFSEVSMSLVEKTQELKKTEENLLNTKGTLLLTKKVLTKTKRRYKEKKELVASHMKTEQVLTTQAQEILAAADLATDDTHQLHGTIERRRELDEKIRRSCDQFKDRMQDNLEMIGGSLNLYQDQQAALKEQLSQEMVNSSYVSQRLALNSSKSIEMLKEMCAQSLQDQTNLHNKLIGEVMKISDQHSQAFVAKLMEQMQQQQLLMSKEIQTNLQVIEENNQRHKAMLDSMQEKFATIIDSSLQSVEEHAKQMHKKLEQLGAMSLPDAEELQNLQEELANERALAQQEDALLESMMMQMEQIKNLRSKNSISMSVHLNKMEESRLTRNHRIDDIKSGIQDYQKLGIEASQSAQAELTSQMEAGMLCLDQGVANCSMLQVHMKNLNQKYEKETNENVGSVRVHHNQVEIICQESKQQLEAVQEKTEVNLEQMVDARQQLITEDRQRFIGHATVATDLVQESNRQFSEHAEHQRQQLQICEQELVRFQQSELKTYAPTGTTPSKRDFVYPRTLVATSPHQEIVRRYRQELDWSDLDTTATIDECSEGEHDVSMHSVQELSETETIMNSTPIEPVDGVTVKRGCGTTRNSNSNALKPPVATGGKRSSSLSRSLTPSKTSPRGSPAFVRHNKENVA
Method in brief: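 Drosophila S2 cells were exposed to compound over a three-log concentration range up to 100 μM, with treatments extending up to 7 h. Bipolar spindle formation was scored by immunofluorescence.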

HCC 2998 = assay: Growth inhibition of human HCC2998 cells; format: functional
HeLa [5] = assay: Induction of KSP depletion in human HeLa cells after 4 hrs by immunofluorescence analysis relative to STLC; format: functional
Method in brief: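 HeLa cells in MEM/Earle's BSS with 10% FBS at 37°C, 5% CO2 were exposed 4 h to DMSO-dissolved compound over a range of doses. They were then fixed in 100% MeOH at −20°C (≥30 min), rehydrated in PBS, blocked in PBS-5% BSA, and stained overnight at 4°C with mouse anti-KSP plus rabbit anti-EB1 (microtubules). DNA was counterstained. Green channel was imaged at equal exposure.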

K562 = assay: Growth inhibition of human K562 cells; format: functional
[6] = Growth inhibition of human […] cells; format: functional
SF-268 = assay: Growth inhibition of human SF268 cells; format: functional
SNB-19 = assay: Growth inhibition of human SNB19 cells; format: functional
786-0 = assay: Growth inhibition of human 786-0 cells; format: functional
SF-295 = assay: Growth inhibition of human SF295 cells; format: functional
HCT-15 = assay: Growth inhibition of human HCT15 cells; format: functional
UACC-62 = assay: Growth inhibition of human UACC62 cells; format: functional
A549 = assay: Growth inhibition of human A549 cells; format: functional
[7] = Inhibition of bipolar spindle formation in Strongylocentrotus purpuratus eggs; format: functional, Egg
Method in brief: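 S. purpuratus eggs (gametes released with 0.5M KCl) were fertilized in artificial seawater with 2 mM 3-amino triazole and stripped of envelopes 20 min post-fertilization. They were then cultured with 0.1% DMSO or inhibitor at 100 nM–100 μM, fixed at first mitosis and stained for microtubules and DNA. 100 cells per condition were scored for bipolar spindles to derive EC50.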

Malme-3M = assay: Growth inhibition of human MALME-3M cells; format: functional
[8] = molecular target: Centromere-associated protein E (Homo sapiens) (UniProt Q02224); assay: Inhibition of CENP-E
Method in brief: (§1)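 Microtubule-activated ATPase end-point assay with kinesin motor domain at 0.08 μg/μl final. Reactions were started with 2 mM ATP, run 5 min at room temperature, and stopped with CytoPhos. After 10 min more, absorbance was read at 650 nm. Compounds were tested at 0.25–10 μM against a 0.1% DMSO control, in triplicate. IC50 came from four-parameter non-linear regression.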

SN12C = assay: Growth inhibition of human SN12C cells; format: functional
KM12 = assay: Growth inhibition of human KM12 cells; format: functional
LOX IMVI = assay: Growth inhibition of human LOXIMVI cells; format: functional
SR = assay: Growth inhibition of human SR cells; format: functional
SK-MEL-5 = assay: Growth inhibition of human SK-MEL-5 cells; format: functional
HeLa [9] = assay: Inhibition of bipolar spindle formation in human HeLa cells at 1 uM; format: functional, cell-based
Method in brief: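 HeLa cells were grown in MEM with Earle's BSS, 10% FBS, sodium bicarbonate and pyruvate at 37°C in 5% CO2. They were exposed to compound in DMSO for 4 h, with 0.1% DMSO as carrier control. Cells were fixed in −20°C methanol and immunostained for tubulin, with DNA counterstained. Bipolar spindle formation was scored in 100 mitotic cells per condition.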

HOP-62 = assay: Growth inhibition of human HOP62 cells; format: functional
SW-620 = assay: Growth inhibition of human SW620 cells; format: functional
UO-31 = assay: Growth inhibition of human UO31 cells; format: functional
NCI-H322M = assay: Growth inhibition of human NCI-H322M cells; format: functional
EKVX = assay: Growth inhibition of human EKVX cells; format: functional
NCI-H522 = assay: Growth inhibition of human NCI-H522 cells; format: functional
UACC-257 = assay: Growth inhibition of human UACC257 cells; format: functional
SK-MEL-2 = assay: Growth inhibition of human SK-MEL-2 cells; format: functional
[10] = molecular target: Kinesin-like protein KIF2C (Homo sapiens) (UniProt Q99661); assay: Inhibition of MACK; method in brief: as §1
OVCAR-3 = assay: Growth inhibition of human OVCAR3 cells; format: functional
CAKI-1 = assay: Growth inhibition of human Caki1 cells; format: functional
OVCAR-5 = assay: Growth inhibition of human OVCAR5 cells; format: functional

Kinesin-like protein KIF2C (Homo sapiens), sequence (Q99661 whole entry): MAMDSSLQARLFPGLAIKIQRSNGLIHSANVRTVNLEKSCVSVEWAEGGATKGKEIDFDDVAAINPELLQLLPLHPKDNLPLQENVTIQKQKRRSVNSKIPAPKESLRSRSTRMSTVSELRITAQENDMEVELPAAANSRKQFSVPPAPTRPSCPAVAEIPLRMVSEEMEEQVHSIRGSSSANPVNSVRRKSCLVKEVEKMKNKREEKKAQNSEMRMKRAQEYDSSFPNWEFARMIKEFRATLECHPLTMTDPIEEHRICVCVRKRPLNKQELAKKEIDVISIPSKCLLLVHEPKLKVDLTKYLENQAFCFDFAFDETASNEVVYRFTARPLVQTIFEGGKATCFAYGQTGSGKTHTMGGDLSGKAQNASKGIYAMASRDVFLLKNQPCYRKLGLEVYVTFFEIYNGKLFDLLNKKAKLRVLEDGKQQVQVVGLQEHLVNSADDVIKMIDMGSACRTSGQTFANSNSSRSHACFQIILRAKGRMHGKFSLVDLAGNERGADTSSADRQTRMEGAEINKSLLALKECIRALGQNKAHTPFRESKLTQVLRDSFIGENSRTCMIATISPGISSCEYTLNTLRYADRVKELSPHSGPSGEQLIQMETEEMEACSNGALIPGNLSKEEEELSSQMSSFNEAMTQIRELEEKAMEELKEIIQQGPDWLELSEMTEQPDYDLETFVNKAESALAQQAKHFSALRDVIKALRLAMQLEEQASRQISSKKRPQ
Chromosome-associated kinesin KIF4A (Homo sapiens), sequence (O95239 whole entry): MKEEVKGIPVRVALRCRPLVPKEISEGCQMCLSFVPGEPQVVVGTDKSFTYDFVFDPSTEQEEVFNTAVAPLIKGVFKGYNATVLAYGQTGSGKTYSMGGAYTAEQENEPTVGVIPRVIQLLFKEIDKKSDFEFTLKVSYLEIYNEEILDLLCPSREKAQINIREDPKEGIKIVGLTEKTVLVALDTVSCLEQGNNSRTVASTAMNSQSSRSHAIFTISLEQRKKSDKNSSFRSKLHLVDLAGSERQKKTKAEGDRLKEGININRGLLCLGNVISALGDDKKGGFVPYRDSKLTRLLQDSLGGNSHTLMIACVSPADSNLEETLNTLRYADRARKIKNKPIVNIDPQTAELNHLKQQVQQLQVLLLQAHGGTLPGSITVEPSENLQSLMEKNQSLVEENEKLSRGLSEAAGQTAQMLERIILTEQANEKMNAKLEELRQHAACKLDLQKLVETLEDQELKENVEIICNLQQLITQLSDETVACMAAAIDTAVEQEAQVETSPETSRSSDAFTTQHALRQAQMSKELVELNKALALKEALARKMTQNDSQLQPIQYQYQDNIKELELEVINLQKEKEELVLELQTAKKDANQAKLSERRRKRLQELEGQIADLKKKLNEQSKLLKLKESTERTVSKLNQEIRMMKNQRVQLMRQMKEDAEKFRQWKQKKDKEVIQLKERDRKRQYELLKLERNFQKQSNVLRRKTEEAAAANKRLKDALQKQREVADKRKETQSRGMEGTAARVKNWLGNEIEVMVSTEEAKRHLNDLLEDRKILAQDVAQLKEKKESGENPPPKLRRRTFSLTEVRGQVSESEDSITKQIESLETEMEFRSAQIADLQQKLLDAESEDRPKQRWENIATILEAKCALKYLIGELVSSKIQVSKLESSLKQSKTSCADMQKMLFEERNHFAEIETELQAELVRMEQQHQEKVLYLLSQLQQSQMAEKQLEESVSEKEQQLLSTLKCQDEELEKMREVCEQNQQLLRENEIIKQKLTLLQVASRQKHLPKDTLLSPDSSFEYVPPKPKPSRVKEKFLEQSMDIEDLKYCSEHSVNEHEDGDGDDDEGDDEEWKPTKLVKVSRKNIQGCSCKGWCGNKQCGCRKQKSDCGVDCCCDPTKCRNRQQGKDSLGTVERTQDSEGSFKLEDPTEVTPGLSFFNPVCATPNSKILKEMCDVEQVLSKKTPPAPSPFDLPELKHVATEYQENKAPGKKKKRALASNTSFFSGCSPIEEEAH
Centromere-associated protein E (Homo sapiens), sequence (Q02224 whole entry, the tested form may be a part): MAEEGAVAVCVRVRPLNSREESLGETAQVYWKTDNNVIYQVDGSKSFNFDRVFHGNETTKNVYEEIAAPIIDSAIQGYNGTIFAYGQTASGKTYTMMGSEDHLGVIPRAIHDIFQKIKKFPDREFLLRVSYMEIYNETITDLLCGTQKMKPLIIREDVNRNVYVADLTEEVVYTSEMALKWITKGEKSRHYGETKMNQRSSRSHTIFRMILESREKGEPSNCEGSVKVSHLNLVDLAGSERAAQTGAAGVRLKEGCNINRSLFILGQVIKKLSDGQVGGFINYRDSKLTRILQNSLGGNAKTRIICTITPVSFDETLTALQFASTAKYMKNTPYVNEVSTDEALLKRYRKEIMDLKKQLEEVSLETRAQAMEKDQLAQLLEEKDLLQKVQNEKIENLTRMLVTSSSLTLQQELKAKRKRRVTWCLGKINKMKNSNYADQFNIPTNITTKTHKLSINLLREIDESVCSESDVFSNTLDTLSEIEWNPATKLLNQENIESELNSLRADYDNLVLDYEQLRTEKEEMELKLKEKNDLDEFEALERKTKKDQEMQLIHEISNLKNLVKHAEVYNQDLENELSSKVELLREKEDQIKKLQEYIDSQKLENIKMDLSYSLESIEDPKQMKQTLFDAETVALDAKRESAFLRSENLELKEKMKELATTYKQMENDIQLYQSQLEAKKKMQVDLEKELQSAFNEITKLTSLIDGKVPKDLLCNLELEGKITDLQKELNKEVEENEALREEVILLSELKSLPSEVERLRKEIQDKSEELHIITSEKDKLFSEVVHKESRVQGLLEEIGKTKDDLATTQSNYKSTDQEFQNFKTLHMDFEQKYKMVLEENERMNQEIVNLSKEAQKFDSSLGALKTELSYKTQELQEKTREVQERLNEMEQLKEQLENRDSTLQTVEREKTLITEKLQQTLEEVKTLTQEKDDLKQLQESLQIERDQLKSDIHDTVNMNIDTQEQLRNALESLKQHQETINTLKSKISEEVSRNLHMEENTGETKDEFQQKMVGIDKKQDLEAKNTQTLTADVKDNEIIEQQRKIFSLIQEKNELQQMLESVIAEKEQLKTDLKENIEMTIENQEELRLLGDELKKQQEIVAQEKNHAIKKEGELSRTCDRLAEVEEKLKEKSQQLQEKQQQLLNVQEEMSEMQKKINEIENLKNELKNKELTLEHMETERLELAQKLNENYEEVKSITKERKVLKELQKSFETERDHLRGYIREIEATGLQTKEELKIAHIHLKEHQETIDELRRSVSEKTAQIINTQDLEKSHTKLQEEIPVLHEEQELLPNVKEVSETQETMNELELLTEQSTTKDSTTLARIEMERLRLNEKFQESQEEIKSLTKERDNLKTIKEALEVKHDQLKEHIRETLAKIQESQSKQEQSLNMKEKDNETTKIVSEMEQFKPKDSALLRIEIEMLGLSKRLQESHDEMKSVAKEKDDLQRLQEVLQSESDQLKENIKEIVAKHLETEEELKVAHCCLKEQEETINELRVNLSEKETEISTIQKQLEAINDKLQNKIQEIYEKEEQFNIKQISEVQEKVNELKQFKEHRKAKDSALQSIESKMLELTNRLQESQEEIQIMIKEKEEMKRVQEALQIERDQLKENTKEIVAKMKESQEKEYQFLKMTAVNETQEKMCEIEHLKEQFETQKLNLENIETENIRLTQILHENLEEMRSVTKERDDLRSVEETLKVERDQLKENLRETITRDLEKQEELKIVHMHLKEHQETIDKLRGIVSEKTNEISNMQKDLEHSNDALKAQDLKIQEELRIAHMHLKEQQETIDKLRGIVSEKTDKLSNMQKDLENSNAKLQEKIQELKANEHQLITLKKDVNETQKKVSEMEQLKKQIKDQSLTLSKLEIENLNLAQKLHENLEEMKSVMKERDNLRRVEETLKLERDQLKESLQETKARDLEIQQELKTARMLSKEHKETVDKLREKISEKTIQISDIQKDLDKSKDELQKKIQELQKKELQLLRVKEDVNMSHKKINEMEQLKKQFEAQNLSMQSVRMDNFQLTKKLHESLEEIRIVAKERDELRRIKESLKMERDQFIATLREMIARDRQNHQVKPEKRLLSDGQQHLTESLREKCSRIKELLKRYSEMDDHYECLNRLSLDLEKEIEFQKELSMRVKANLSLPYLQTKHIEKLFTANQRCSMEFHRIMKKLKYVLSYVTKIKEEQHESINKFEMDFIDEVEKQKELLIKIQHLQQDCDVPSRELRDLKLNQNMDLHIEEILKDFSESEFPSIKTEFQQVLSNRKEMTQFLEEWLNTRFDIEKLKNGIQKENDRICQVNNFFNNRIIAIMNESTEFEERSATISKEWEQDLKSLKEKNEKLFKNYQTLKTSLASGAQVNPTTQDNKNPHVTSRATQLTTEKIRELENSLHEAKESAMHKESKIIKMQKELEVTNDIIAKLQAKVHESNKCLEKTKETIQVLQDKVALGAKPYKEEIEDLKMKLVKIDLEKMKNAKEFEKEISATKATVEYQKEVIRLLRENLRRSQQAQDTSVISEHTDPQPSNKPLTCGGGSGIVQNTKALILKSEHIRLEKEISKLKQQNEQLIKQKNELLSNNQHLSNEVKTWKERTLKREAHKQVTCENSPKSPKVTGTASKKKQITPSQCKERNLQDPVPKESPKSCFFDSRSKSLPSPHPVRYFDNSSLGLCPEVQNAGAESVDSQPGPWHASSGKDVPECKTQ

COc1ccc(C(SC[C@H](N)CO)(c2ccccc2)c2ccccc2)cc1 showed a GI50 (HL-60(TB)) of 190 nM, a GI50 (TK-10) of 460 nM and a GI50 (NCI-H226) of 2750 nM. The inhibition [1] was “inactive”, the GI50 (CCRF-CEM) was 100 nM and the GI50 (SK-OV-3) was 80 nM. It also gave a GI50 (OVCAR-4) of 1620 nM, a GI50 (OVCAR-8) of 420 nM and a GI50 (U-251) of 190 nM. The GI50 (ACHN) was 490 nM, the GI50 (M14) was 20 nM and the GI50 (COLO 205) was 80 nM. For the same compound, the Activity (HeLa [2]) was “Dose-dependent effect”, the Activity (HeLa [3]) was “inactive” and the GI50 (SF-539) was 260 nM. For the same compound, the GI50 (HT-29) was 340 nM, the GI50 (SK-MEL-28) was 620 nM and the GI50 (MOLT-4) was 280 nM. For the same compound, the inhibition [4] was “inactive”, the GI50 (HCC 2998) was 50 nM and the “fold change (FC)” value (HeLa [5]) was 1.63. The GI50 (K562) was 60 nM, the GI50 [6] was 30 nM and the GI50 (SF-268) was 110 nM. For the same compound, the GI50 (SNB-19) was 250 nM, the GI50 (786-0) was 440 nM and the GI50 (SF-295) was 280 nM. For the same compound, the GI50 (HCT-15) was 210 nM, the GI50 (UACC-62) was 250 nM and the GI50 (A549) was 330 nM. For the same compound, the EC50 [7] was 28000 nM, the GI50 (Malme-3M) was 360 nM and the inhibition [8] was “inactive”. For the same compound, the GI50 (SN12C) was 320 nM, the GI50 (KM12) was 220 nM and the GI50 (LOX IMVI) was 490 nM. The GI50 (SR) was 10 nM, the GI50 (SK-MEL-5) was 60 nM and the inhibition (HeLa [9]) was “Active”. The GI50 (HOP-62) was 510 nM, the GI50 (SW-620) was 70 nM and the GI50 (UO-31) was 1100 nM. It also gave a GI50 (NCI-H322M) of 110 nM, a GI50 (EKVX) of 510 nM and a GI50 (NCI-H522) of 220 nM. For the same compound, the GI50 (UACC-257) was 540 nM, the GI50 (SK-MEL-2) was 240 nM and the inhibition [10] was “inactive”. The GI50 (OVCAR-3) was 200 nM, the GI50 (CAKI-1) was 450 nM and the GI50 (OVCAR-5) was 390 nM.
With COc1ccc(C(SC[C@H](N)C(=O)O)(c2ccccc2)c2ccccc2)cc1 the inhibition [4] was “inactive”.
